# Compound activity from PubChem BioAssay.
# HCV NS3 hel inh: HCV NS3 helicase inhibition; NS3 helicase DNA unwinding, Cy5 molecular beacon fluorescence; inhibition, % at 10.9 µM; 0.56% of 290,000 active;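 active = inhibition above the mean of all tested compounds plus 3 SD, set per campaign, cut at about 35% in these data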;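 also: 0% = DMSO wells and 100% = thioflavine S control wells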
#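 System: HCV NS3 helicase fragment; control set: DMSO and thioflavine S; technique: Cy5 fluorescence at 0 and 60 min, beacon hairpin quenching; reagent: beacon DNA duplex substrate plus ATP; replicates: singlicate; schedule: 1 h reaction at 25 °C, ATP-initiated; medium: MOPS buffer pH 6.5 with MgCl2, DTT, Tween20, BSA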
# HCV core dimer: HCV core protein dimerization inhibition | TR-FRET GST/Flag-core106 dimerization, 1536-well | inhibition, % at 5 µM | 0.33% of 300,000 active | AID 1899;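 active = inhibition above the mean of all tested compounds plus 3 SD, set per screening campaign, cut at about 45% in these data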
#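 Material: GST/Flag-tagged HCV core106 proteins. Incubation: 4 h, 22.5 °C incubation. Read-out basis: inhibition (%) from 671 over 617 nm ratio. Measured by: TR-FRET, excitation 340 nm, emission 617 and 671 nm.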
# eIF4H inh: inhibitors of RNA binding by human eIF4H | Q15056 | eIF4H fluorescence polarization binding assay | inhibition, % at 35 µM | 0.94% of 290,000 active;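 also: calls also rest on retests at 20 µM and on dose response follow-up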
# MLLE-PAM2 inh: blocks PAM2 peptide binding to the PABP1 MLLE domain | inhibition, % at 20 µM | AID 588489 | P11940 | 0.36% of 360,000 active | GST-MLLE / FITC-PAM2 fluorescence polarization; in the data active = inhibition above about 35%, passing the limit was not always enough;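 also: plate controls were DMSO wells with GST-MLLE for no effect and wells lacking GST-MLLE protein for full effect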
# DNA FID counter-1: displaces DNA intercalator in HCV helicase counter-screen; DNA fluorescent intercalator displacement, fluorescence; inhibition, % at 7.9 µM; 0.17% of 290,000 active; AID 1845; in the data active = inhibition above about 37%;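 also: 0% = vehicle and 100% = reference compound; higher means more ethidium bromide displaced from hairpin DNA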
# PABP polyA inh: PABP-poly(A) binding inhibition. PABP-poly(A) RNA binding, fluorescence polarization. P11940. 1% of 290,000 active. AID 2014. inhibition, % at 35 µM;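 also: calls also rest on retests at 20 µM and on dose response follow-up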
# NS3 helicase cf: confirmation of Hepatitis C virus NS3 helicase inhibitors; 31% of 1,600 active; inhibition, % at 10.9 µM; shares compounds with HCV NS3 hel inh; NS3 helicase DNA unwinding, Cy5 molecular beacon fluorescence;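 active = inhibition above the mean of all tested compounds plus 3 SD, cutoff set per campaign, cut at about 36% in these data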
# DNA FID counter-2: displaces DNA intercalator in HCV helicase counter-screen; shares compounds with HCV NS3 hel inh; DNA fluorescent intercalator displacement, fluorescence; inhibition, % at 7.9 µM; 4% of 1,600 active; AID 1945; in the data active = inhibition above about 37%;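 also: 0% = vehicle and 100% = reference compound; higher means more displacement of ethidium bromide from the DNA hairpin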
# DNA FID DR: DNA intercalator displacement in dose response | shares compounds with HCV NS3 hel inh | fluorescent intercalator displacement from DNA, fluorescence | IC50, µM | 120 tested, under 10 active | AID 2172
# Numbers without * were called inactive; ? = inconclusive; . = no result given. A selection: hits, their analogues and other compounds. The true share with any hit is near 2%. Unless noted, no rule for the calls is given here.
SMILES,HCV NS3 hel inh,HCV core dimer,eIF4H inh,MLLE-PAM2 inh,DNA FID counter-1,PABP polyA inh,NS3 helicase cf,DNA FID counter-2,others
CCCCN(C=O)c1c(CC)nc2ccc(C(=O)NCc3cccs3)cn12,.,.,.,8,.,.,.,.,
CN(C)c1ccc(N/C=C/C(=O)c2ccccc2)cc1,32,-14,10,75,-22,9,.,.,
COc1cc(/C=N/NC(N)=O)cc([N+](=O)[O-])c1O,39*,-38,21,-11,2,15,-12,5,
Cc1ccc(CSCCNS(C)(=O)=O)cc1,-2,0,-8,6,1,-6,.,.,
CC(C)c1cc(=O)n2[nH]c(SCc3ccc(Cl)cc3)nc2n1,45*,-14,0,-4,-25,-2,-6,-24,
COc1nc(NC2OC(CO)C(O)C(O)C2O)c(N)c(=O)[nH]1 (stereo unspecified),.,.,.,33,.,.,.,.,
COC(=O)C(Sc1ccc(Cl)cc1)C1SC(=S)N(Cc2ccccc2)C1=O (stereo unspecified),.,.,.,-17,.,.,.,.,
NS(=O)(=O)c1ccc(N=Nc2ccc(O)c3ncccc23)cc1,8,-21,9,-21,4,-10,.,.,
COCCNc1nc2c(-c3cccc(C(F)(F)F)c3)nnn2c2ccccc12,5,0,-2,6,-2,-8,.,.,
CCCCCCCCCCCCN1C/C(=C\C(=O)OCC)c2ccccc2S1(=O)=O,80*,-4,1,-18,-28,10,10,-22,
O=C(NNC(=O)C(c1ccccc1)c1ccccc1)c1ccccc1O,.,.,.,9,.,.,.,.,
COC(=O)c1ccccc1NC(=S)N(Cc1ccc2c(c1)OCO2)Cc1cc2ccc(OC)cc2[nH]c1=O,-4,5,0,-60,-5,-1,.,.,
O=C(CSc1nc2scc(-c3ccco3)c2c(=O)n1-c1ccccc1)NCC1CCCO1 (stereo unspecified),86*,14,64,-2,-51,30,15,-45,
COc1ccc(/C=C2\N=C(C)OC2=O)cc1OC,38*,-15,-1,5,-11,4,-13,18,
CC(C)Nc1ccc(Cl)cc1[N+](=O)[O-],41*,-4,-2,.,-2,-3,-12,1,
COc1ccc(/C=c2\s/c(=C/C(=O)c3ccc(C)cc3)[nH]c2=O)cc1OC,59*,-2,?,-134,-39,-5,11,4,
CC1(O)C(c2ccccc2)=Nc2ccccc21 (stereo unspecified),.,.,.,-8,.,.,.,.,
CCCCNC(=O)c1nc(C2CCN(S(=O)(=O)c3ccc(F)c(F)c3)CC2)oc1-c1ccccc1,.,.,.,-5,.,.,.,.,
Cc1ccc(S(=O)(=O)Nc2ccc3c(c2)OCCO3)cc1,3,6,2,-12,2,-8,.,.,
CC(C)(C)c1ccc(/C=N/Nc2ccc(C(=O)O)cc2)cc1,32,0,11,9,-5,3,.,.,
Cc1ccc(CN2CCCC2(C)C(=O)NC(C)C)cc1 (stereo unspecified),.,.,.,15,.,.,.,.,
O=C(COC(=O)/C=C/c1ccc([N+](=O)[O-])cc1)NCC1CCCO1 (stereo unspecified),-9,-2,7,-3,2,8,.,.,
CC(C)Cn1c(SCC(=O)c2ccc(Cl)s2)nnc1-c1ccco1,39*,14,0,0,-33,13,-24,-28,
O=C(CCC1CCN(Cc2ccc(Cl)cc2)CC1)NC1CC1,36*,-6,0,3,-2,-12,-15,1,
C[C@H]1COC[C@@H](C/C=C/c2ccccc2)N1c1ccccc1,.,.,.,2,.,.,.,.,
SMILES,HCV NS3 hel inh,HCV core dimer,eIF4H inh,MLLE-PAM2 inh,DNA FID counter-1,PABP polyA inh,NS3 helicase cf,DNA FID counter-2,others
COc1ccc(C2=NN(C(=O)CCCC(=O)O)C(c3cn(-c4ccccc4)nc3-c3ccccc3)C2)cc1 (stereo unspecified),46*,25,74*,-7,-18,1,43*,-16,
C(=C\c1ccccc1)/C=N/Nc1ccc2nncn2n1,44*,-7,0,.,-5,-1,-14,-19,
O=C(O)c1ccccc1-c1ccccc1C(=O)NNc1ccc([N+](=O)[O-])cc1,38*,7,3,-1,-14,8,-29,-6,
O=C(NC(=S)Nc1cccnc1)c1cccc(Cl)c1,.,.,.,43*,.,.,.,.,
Cc1cccc(NS(=O)(=O)c2ccc3[nH]c(=O)oc3c2)c1C,.,.,.,-7,.,.,.,.,
Cc1cc(/C=N/NC(=O)C(O)(c2ccccc2)c2ccccc2)c(C)n1-c1cccc(C(=O)O)c1,51*,-5,80,-29,-27,44,72*,-37,
COCCNc1nc(Nc2ccc(Cl)cc2F)c2sccc2n1,.,.,.,1,.,.,.,.,
Nc1c(C=C2C=CC(=O)C=C2)c(=O)nc2sc(CC(=O)N3CCCCC3)nn12,16,-8,.,-2,-22,.,.,.,
O=C(O[C@@H]1Cc2c(O)cc(O)cc2O[C@@H]1c1cc(O)c(O)c(O)c1)c1cc(O)c(O)c(O)c1,14,.,80*,.,4,53*,.,.,
Nc1nc(-c2cc(O)ccc2[N+](=O)[O-])cc(-c2ccccc2)c1[N+](=O)[O-],96*,.,98*,-17,25,84*,19,45*,
CC(=O)c1ccc(NC(=O)CSc2nnc(-c3ccco3)c(-c3ccco3)n2)cc1,35,36,100,32,-16,84,.,.,
Cc1nc2c(C(=O)NCc3ccccc3Cl)c[nH]n2c(=O)c1Cl,56*,12,-2,3,-5,4,46*,6,
Cc1ccc(N2C(=O)CC(Sc3nccc(C)n3)C2=O)cc1 (stereo unspecified),-3,4,4,22,-4,3,.,.,
CC1(C(=O)NC2CCc3ccccc32)CCN1CCc1ccccc1 (stereo unspecified),.,.,.,-8,.,.,.,.,
Cc1ccc(NC(=S)Nc2cccc(-c3n[nH]c(=S)o3)c2)cc1,39*,-5,4,28,-5,-3,35,-6,
